From ChEMBL document CHEMBL1158548, “Tetrahydrochromenoimidazoles as potassium-competitive acid blockers (P-CABs): structure-activity relationship of their antisecretory properties and their affinity toward the hERG channel” (J Med Chem, 2010)
Active and inactive are the calls of the source. The calls are words filed in the database; no cut-off is given here.

Assays:
[1] = Inhibition of H+/K+ ATPase in hog gastric mucosa by malachite green based competitive binding assay; format: tissue-based, Sus scrofa
Outline: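 Hog gastric mucosa H+/K+-ATPase, isolated enzyme; competitive binding assay run at pH 7.4; pIC50 reported as geometric mean of 4-5 measurements.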

Gastric gland = experiment: Inhibition of acid secretion in New Zealand White rabbit intact gastric glands assessed as [14C]dimethylaminopyridine accumulation by radioactivity; format: functional, tissue-based; conditions: Oryctolagus cuniculus
Outline: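 Gastric glands isolated intact from New Zealand rabbits; cellular activity read as reduced accumulation of the weak base 14C-dimethylaminopyridine; pIC50 given as geometric mean of 4-5 determinations.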

Rattus norvegicus [2] = experiment: Inhibition of pentagastrin-stimulated acid secretion in intraduodenally dosed perfused Sprague-Dawley rat Ghosh Schild model; format: functional; conditions: intraduodenal
[3] = Octanol/aqueous KCl distribution coefficient, log D at pH 7.4 by potentiometric titration; format: physicochemical
Outline: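 Octanol/aqueous KCl distribution coefficient from potentiometric titrations across pH 2.0-11.0 at 25 °C.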

[4] = Partition coefficient, log D by HPLC; format: physicochemical; conditions: octanol/water
Outline: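 logD by reversed-phase HPLC at 37 °C, calibrated with seven reference substances of known logD.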

[5] = Dissociation constant, pKa at pH 2.0 to 11.0 by potentiometric cosolvent titration; format: physicochemical
hERG (KCNH2) = hERG (KCNH2) (Homo sapiens, UniProt Q12809); experiment: Inhibition of human ERG expressed in CHO-K1 cells at 10 uM by whole-cell patch clamp technique; format: cell-based; conditions: CHO-K1 cells that express human ERG
hERG (KCNH2), sequence (Q12809 whole entry): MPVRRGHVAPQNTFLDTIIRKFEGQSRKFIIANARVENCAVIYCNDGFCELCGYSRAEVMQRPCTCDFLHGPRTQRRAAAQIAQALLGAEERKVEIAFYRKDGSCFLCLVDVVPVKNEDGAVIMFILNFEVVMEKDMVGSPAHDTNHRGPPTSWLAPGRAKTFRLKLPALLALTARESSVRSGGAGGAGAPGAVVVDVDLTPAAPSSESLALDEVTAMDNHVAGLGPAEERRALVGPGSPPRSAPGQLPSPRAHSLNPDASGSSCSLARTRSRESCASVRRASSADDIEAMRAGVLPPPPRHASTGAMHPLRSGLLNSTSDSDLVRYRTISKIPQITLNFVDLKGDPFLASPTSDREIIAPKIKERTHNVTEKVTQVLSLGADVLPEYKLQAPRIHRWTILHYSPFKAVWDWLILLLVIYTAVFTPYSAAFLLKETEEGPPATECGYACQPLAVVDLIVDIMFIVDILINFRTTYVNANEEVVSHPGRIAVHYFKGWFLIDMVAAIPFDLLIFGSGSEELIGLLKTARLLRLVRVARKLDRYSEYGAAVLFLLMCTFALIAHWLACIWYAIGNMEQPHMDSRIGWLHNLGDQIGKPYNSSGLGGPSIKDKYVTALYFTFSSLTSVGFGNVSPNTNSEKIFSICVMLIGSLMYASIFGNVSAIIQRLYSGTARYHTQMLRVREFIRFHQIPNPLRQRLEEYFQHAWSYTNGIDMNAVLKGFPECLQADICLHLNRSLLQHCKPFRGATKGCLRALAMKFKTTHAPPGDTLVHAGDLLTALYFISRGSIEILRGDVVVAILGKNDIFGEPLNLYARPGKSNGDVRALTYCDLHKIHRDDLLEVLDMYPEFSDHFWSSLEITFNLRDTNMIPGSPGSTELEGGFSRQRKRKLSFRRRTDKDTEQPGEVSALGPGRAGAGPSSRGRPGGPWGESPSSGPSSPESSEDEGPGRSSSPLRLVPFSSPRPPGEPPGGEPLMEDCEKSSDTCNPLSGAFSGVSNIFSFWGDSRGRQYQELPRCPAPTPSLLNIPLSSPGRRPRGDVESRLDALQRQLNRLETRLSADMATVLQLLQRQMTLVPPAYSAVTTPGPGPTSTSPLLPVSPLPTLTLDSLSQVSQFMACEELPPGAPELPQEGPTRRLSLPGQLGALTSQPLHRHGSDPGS
Outline: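 CHO-K1 cells stably transfected with hERG; whole-cell patch clamp recording of tail currents with test compound at 10 μM, three cells per compound; relative block of tail current amplitude given as arithmetic mean.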

Canis familiaris [6] = experiment: Inhibition of pentagastrin-stimulated acid secretion in po dosed Beagle dog fistula model assessed as elevation of intragastric pH after 8 hrs; format: functional, organism-based; conditions: Canis lupus familiaris
Outline: (§1)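 Surgically prepared fistula dogs; pentagastrin infused subcutaneously from 1 h after start of pH-metry over 22.5 h; drug or vehicle given orally in capsules 2.5 h after start; intragastric pH recorded continuously for 24 h with combined glass electrode and ambulatory pH meter; duration of pH >5 read from curves.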

Canis familiaris [7] = experiment: Inhibition of pentagastrin-stimulated acid secretion in po dosed Beagle dog fistula model assessed as elevation of intragastric pH after 2 hrs; format: functional, organism-based; conditions: Canis lupus familiaris; outline: as §1
Canis familiaris [8] = experiment: Inhibition of pentagastrin-stimulated acid secretion in po dosed Beagle dog fistula model assessed as elevation of intragastric pH; format: functional, organism-based; conditions: Canis lupus familiaris; outline: as §1
Rattus norvegicus [9] = experiment: Inhibition of pentagastrin-stimulated acid secretion in Sprague-Dawley rat Ghosh Schild model at 3 umol/kg, intraduodenally; format: functional; conditions: intraduodenal
Canis familiaris [10] = experiment: Inhibition of pentagastrin-stimulated acid secretion in po dosed Beagle dog fistula model assessed as elevation of intragastric pH after 4 hrs; format: functional, organism-based; conditions: Canis lupus familiaris; outline: as §1
[11] = Clearance in Beagle dog fistula model; format: ADME, organism-based, Canis lupus familiaris; conditions: in vivo
[12] = Clearance in Sprague-Dawley rat Ghosh Schild model; format: ADME, organism-based; conditions: in vivo
Canis familiaris [13] = experiment: Inhibition of pentagastrin-stimulated acid secretion in Beagle dog fistula model assessed as elevation of intragastric pH at 9 umol/kg, po after 8 hrs; format: functional, organism-based; conditions: Canis lupus familiaris; outline: as §1
[14] = Oral bioavailability in Beagle dog fistula model; format: ADME, organism-based, Canis lupus familiaris; conditions: in vivo
[15] = Oral bioavailability in Sprague-Dawley rat Ghosh Schild model; format: ADME, organism-based; conditions: in vivo
Canis familiaris [16] = experiment: Inhibition of pentagastrin-stimulated acid secretion in po dosed Beagle dog fistula model assessed as elevation of intragastric pH after 2.5 hrs; format: functional, organism-based; conditions: Canis lupus familiaris; outline: as §1

| Structure (SMILES) | pIC50 [1] | IC50 (Gastric gland) [nM] | logD [3] | logD [4] | pKa ([5]; read-out: pKa) | clearance [11] [mL/min/kg] | clearance [12] [mL/min/kg] | pKa [5] | bioavailability [14] [%] | bioavailability [15] [%] | ED50 (Rattus norvegicus [2]) [µmol/kg] | inhibition at 10 µM (hERG (KCNH2)) [%] | Activity (Canis familiaris [6]) | Activity (Canis familiaris [7]) | Activity (Canis familiaris [8]) | inhibition in vivo at 3 µmol/kg (Rattus norvegicus [9]) [%] | Activity (Canis familiaris [10]) | Activity (Canis familiaris [13]) | Activity (Canis familiaris [16]) |
| --- | --- | --- | --- | --- | --- | --- | --- | --- | --- | --- | --- | --- | --- | --- | --- | --- | --- | --- | --- |
| CNC(=O)c1cc2c(nc(C)n2C)c2c1CC[C@@H](c1ccc(Cl)cc1C)O2 | 4.9 | 794 | 3.46 | 3.1 | 5.6 | – | – | – | – | – | 0.15 | 45 | Active | – | – | – | – | – | – |
| Cc1ccccc1[C@@H]1CCc2c(C(=O)N(C)C)cc3c(nc(C4CC4)n3C)c2O1 | – | – | 2.84 | 3.3 | 5.28 | – | – | – | – | – | 0.1 | 6 | – | – | inactive | – | – | – | – |
| Cc1ccccc1[C@@H]1CCc2c(C(=O)N3CCC3C(N)=O)cc3c(nc(C)n3C)c2O1 (some centres not stated) | 4.6 | – | – | 2.3 | – | – | – | – | – | – | 3 | 7 | – | – | – | 22 | – | – | – |
| Cc1cc(Cl)ccc1[C@@H]1CCc2c(C(=O)N(C)C)cc3c(nc(C)n3C)c2O1 | 6.1 | 200 | 3.4 | 3.2 | 5.59 | – | – | – | – | – | 0.1 | -6 | – | – | – | – | Active | – | – |
| Cc1ccccc1[C@@H]1CCc2c(C(=O)N(C)C)cc3c(nc(C)n3C)c2O1 | 5.3 | 794 | – | 2.8 | – | 4.67 | 21 | 5.68 | 72 | 64 | 0.23 | 33 | – | – | – | – | – | Active | – |
| Cc1nc2c3c(c(C(=O)N(C)C)cc2n1C)CC[C@@H](c1ccc2ccccc2c1)O3 | 4.1 | 63100 | 3.37 | 3.2 | 5.57 | – | – | – | – | – | 3 | 65 | – | – | – | – | – | – | – |
| CNC(=O)c1cc2c(nc(C)n2C)c2c1CC[C@@H](c1ccccc1C)O2 | 5.1 | 2510 | – | 2.7 | – | – | – | 5.7 | – | – | 0.25 | 3 | – | – | – | – | – | – | Active |
| COCc1ccccc1[C@@H]1CCc2c(C(=O)N(C)C)cc3c(nc(C)n3C)c2O1 | 4.7 | 15800 | 1.9 | 2.6 | 5.61 | – | – | – | – | – | 1.6 | 7 | – | – | – | – | – | – | – |
| CCc1ccccc1[C@@H]1CCc2c(C(=O)N(C)C)cc3c(nc(C)n3C)c2O1 | 5.4 | 1260 | – | 3 | – | – | – | – | – | – | 0.5 | 11 | – | – | inactive | – | – | – | – |

Further molecules by falling IC50 (Gastric gland), results first:

| pIC50 [1] | IC50 (Gastric gland) [nM] | logD [3] | logD [4] | pKa ([5]; read-out: pKa) | clearance [11] [mL/min/kg] | clearance [12] [mL/min/kg] | pKa [5] | bioavailability [14] [%] | bioavailability [15] [%] | Structure (SMILES) | ED50 (Rattus norvegicus [2]) [µmol/kg] | inhibition at 10 µM (hERG (KCNH2)) [%] | Activity (Canis familiaris [6]) | Activity (Canis familiaris [7]) | Activity (Canis familiaris [8]) | inhibition in vivo at 3 µmol/kg (Rattus norvegicus [9]) [%] | Activity (Canis familiaris [10]) | Activity (Canis familiaris [13]) | Activity (Canis familiaris [16]) |
| --- | --- | --- | --- | --- | --- | --- | --- | --- | --- | --- | --- | --- | --- | --- | --- | --- | --- | --- | --- |
| 4.7 | 79400 | – | 2.5 | – | – | – | – | – | – | Cc1ccccc1[C@@H]1CCc2c(C(=O)N3CC(C)(O)C3)cc3c(nc(C)n3C)c2O1 | 3 | 1 | – | – | – | 10 | – | – | – |
| 4.9 | 79400 | – | 2.5 | – | – | – | – | – | – | Cc1ccccc1[C@@H]1CCc2c(C(=O)N3CC(C(=O)N(C)C)C3)cc3c(nc(C)n3C)c2O1 | 3 | 6 | – | – | – | 36 | – | – | – |
| 4.8 | 3160 | 3.18 | 3.1 | 5.63 | – | – | – | – | – | Cc1nc2c3c(c(C(=O)N(C)C)cc2n1C)CC[C@@H](c1ccccc1C1CC1)O3 | 1.5 | 18 | – | – | – | – | – | – | – |
| 5.59 | 1950 | 2.82 | 2.8 | 5.66 | – | – | – | – | – | Cc1nc2c3c(c(C(=O)N(C)C)cc2[nH]1)CC[C@@H](c1ccccc1C)O3 | 0.5 | 11 | – | – | – | – | – | – | – |
| 4.9 | 1580 | 2.41 | 2.7 | 5.55 | – | – | – | – | – | Cc1nc2c3c(c(C(=O)N(C)C)cc2n1C)CC[C@@H](c1ccccc1F)O3 | 0.5 | 9 | – | – | – | – | – | – | – |
| 5.3 | 1000 | 2.36 | 2.7 | 5.65 | – | – | – | – | – | Cc1nc2c3c(c(C(=O)N(C)C)cc2n1C)CC[C@@H](c1ccc(F)cc1)O3 | 0.1 | 28 | – | – | – | – | – | – | – |
| 4.6 | 1000 | – | 2.8 | – | – | – | 5.62 | – | – | CC(=O)CNC(=O)c1cc2c(nc(C)n2C)c2c1CC[C@@H](c1ccccc1C)O2 | 0.3 | 63 | – | – | inactive | – | – | – | – |
| 5.2 | 631 | – | 2.9 | – | – | – | 5.66 | – | – | COC1CN(C(=O)c2cc3c(nc(C)n3C)c3c2CC[C@@H](c2ccccc2C)O3)C1 | 0.3 | 18 | – | – | Active | – | – | – | – |
| 5.1 | 398 | 2.92 | 2.9 | 5.59 | – | – | – | – | – | Cc1nc2c3c(c(C(=O)N(C)C)cc2n1C)CC[C@@H](c1ccc(Cl)cc1)O3 | 0.15 | 84 | – | Active | Active | – | – | – | – |
| 6 | 398 | 3.66 | 3.3 | 5.36 | – | – | – | – | – | Cc1nc2c3c(c(C(=O)N(C)C)cc2n1C)CC[C@@H](c1ccc(Cl)cc1Cl)O3 | 0.3 | 59 | – | – | – | – | – | – | – |
| 5.2 | 398 | 3.43 | 3.2 | 5.49 | – | – | – | – | – | Cc1cc(Cl)ccc1[C@@H]1CCc2c(C(=O)N3CCC3)cc3c(nc(C)n3C)c2O1 | 0.15 | 48 | – | – | – | – | – | – | – |
